This passage reports IC50, ED25 and Control results from ChEMBL document CHEMBL1132700, “Design, synthesis, structure-activity relationships, and biological characterization of novel arylalkoxyphenylalkylamine sigma ligands as potential antipsychotic drugs” (J Med Chem, 1999).

For one test, the target named is D(1A) dopamine receptor (Rattus norvegicus, UniProt P18901). Description: Inhibitory concentration against radioligand [3H]SCH-23390 binding to Dopamine receptor D1 in rat. An outline of the steps:
(§1)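 Male Wistar rat brain membranes in 50 mM Tris/HCl pH 7.7. Radioligands: PCP site 5 nM [3H]-PCP; D1 1 nM [3H]-SCH23390; 5-HT1A 0.2 nM [3H]-8-OH-DPAT; 5-HT2 5 nM [3H]-ketanserin; α1 0.2 nM [3H]-prazosin. Competition with at least five drug concentrations, filtration on PEI-soaked glass-fiber filters, scintillation counting, IC50 by nonlinear curve fit.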

For test [1], the target named is Glutamate receptor ionotropic, NMDA 1 (Rattus norvegicus, UniProt P35439). Description: Inhibitory concentration against radioligand [3H]PCP binding to PCP site of N-methyl-D-aspartate glutamate receptor in rat. Put shortly:
as §1

Test [2] deals with Serotonin 2 (5-HT2) receptor (Rattus norvegicus, UniProt P30994+P08909+P14842). Description: Inhibitory concentration against radioligand [3H]ketanserin binding to 5-hydroxytryptamine 2 receptor in rat. Put shortly: as §1
Test [3] deals with T1, 5-hydroxytryptamine receptor 1A (Rattus norvegicus, UniProt P19327).
T1 sequence (P19327 whole entry): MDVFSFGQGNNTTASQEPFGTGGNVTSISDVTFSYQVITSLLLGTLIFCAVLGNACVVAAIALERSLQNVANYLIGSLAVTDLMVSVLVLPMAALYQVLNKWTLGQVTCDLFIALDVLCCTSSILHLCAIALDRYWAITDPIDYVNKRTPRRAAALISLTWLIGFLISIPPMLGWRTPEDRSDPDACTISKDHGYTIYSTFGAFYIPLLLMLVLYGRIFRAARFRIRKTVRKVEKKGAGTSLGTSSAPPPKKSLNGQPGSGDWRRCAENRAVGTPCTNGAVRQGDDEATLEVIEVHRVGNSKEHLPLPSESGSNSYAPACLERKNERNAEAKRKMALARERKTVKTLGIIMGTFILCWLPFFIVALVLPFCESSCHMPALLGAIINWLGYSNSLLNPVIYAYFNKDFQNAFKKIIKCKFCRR
The test can be described thus: Inhibitory concentration against radioligand [3H]hydroxy-2-(di-n-propylamino)-tetralin binding to 5-hydroxytryptamine 1A receptor in rat. Put shortly: as §1

The species named for test [4] is Mus musculus. The test can be described thus: Effective dose against (+)-SKF-10047-induced stereotyped behavior in mice was determined. Type of test: functional. Put shortly:
(§2)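 Male ICR mice (25–30 g, 10 per group) acclimatized at least 1 h. Test drug given orally 30 min before (+)-SKF10,047 30 mg/kg ip. Stereotypy scored on a 0–5 scale from 10 min post-injection, every 5 min for 40 min. Vehicle plus three doses were tested. Total score expressed as percent of control, and ED25 derived.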

Test [5] concerns the target T2, Adrenergic receptor alpha-1 (Rattus norvegicus, UniProt P15823+P23944+P43140).
T2 sequence (P15823 whole entry): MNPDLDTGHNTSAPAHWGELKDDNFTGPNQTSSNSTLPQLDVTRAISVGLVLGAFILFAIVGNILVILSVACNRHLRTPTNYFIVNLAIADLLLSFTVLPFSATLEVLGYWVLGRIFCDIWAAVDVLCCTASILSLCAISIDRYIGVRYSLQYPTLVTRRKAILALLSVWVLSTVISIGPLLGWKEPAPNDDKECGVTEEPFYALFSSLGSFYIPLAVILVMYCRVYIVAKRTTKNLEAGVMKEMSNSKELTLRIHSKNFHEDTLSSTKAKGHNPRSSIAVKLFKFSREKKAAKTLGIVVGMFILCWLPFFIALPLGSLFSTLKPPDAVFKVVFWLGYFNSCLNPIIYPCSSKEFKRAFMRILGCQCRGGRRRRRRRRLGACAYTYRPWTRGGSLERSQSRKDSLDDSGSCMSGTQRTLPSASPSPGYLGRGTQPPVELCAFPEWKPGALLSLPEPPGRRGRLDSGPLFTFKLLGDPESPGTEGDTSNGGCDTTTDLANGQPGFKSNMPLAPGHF
T2 sequence (P23944 whole entry): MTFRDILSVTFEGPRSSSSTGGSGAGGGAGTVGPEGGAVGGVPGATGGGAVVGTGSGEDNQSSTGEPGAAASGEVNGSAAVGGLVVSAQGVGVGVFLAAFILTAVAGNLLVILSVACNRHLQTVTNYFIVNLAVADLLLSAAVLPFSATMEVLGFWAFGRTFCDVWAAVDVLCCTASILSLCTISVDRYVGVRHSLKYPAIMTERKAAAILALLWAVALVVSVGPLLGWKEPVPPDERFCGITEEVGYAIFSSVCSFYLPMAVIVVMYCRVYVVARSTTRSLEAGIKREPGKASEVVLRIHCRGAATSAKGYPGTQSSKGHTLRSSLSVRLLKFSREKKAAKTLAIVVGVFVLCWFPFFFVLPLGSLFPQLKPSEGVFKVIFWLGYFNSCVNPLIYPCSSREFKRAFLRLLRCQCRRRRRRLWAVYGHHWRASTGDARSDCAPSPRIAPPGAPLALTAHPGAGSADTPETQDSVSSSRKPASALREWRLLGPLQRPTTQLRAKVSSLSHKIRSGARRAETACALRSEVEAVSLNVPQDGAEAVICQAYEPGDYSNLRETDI
T2 sequence (P43140 whole entry): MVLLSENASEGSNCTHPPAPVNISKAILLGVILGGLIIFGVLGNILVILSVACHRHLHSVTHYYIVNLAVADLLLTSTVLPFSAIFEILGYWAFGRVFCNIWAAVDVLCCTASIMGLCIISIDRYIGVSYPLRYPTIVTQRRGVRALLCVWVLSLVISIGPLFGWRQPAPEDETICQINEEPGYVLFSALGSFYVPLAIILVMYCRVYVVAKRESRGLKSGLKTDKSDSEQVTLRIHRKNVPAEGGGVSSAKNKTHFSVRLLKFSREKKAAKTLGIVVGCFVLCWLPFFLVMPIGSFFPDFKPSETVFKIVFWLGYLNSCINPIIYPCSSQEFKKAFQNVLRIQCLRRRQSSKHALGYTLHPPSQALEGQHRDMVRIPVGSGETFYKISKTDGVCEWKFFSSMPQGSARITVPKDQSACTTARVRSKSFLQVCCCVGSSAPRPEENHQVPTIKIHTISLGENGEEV
The test can be described thus: Inhibitory concentration against radioligand [3H]prazosin binding to Alpha-1 adrenergic receptor in rat. Put shortly:
as §1

The target of another test is D(2) dopamine receptor (Rattus norvegicus, UniProt P61169). The test can be described thus: Inhibitory concentration against radioligand [3H](-)-sulpiride binding to Dopamine receptor D2 in rat. An outline of the steps:
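Striatal membranes from male Wistar rats (200–250 g), homogenized in 50 mM Tris/HCl pH 7.7, washed by repeated 50000g spins. Filtration on PEI-soaked glass-fiber filters, then scintillation counting. IC50 by nonlinear curve fitting, duplicate determinations.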

Test [6] deals with Sigma non-opioid intracellular receptor 1 (Rattus norvegicus, UniProt Q9R0C9). The test can be described thus: Inhibitory concentration against radioligand [3H]3-PPP binding to Sigma opioid receptor type 1 in rat brain membrane. The class given is cell membranes. Put shortly: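 Rat whole-brain membranes from male Wistar rats (200–250 g), homogenized in 50 mM Tris/HCl pH 7.7, washed by repeated 50000g spins. Incubated with 2 nM [3H]-(+)-3-PPP and at least five concentrations of unlabeled drug. Filtered on polyethylenimine-soaked glass-fiber filters and counted by scintillation. IC50 from nonlinear curve fitting of competition data, duplicate determinations.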
Sequence of Sigma non-opioid intracellular receptor 1 (Q9R0C9 whole entry): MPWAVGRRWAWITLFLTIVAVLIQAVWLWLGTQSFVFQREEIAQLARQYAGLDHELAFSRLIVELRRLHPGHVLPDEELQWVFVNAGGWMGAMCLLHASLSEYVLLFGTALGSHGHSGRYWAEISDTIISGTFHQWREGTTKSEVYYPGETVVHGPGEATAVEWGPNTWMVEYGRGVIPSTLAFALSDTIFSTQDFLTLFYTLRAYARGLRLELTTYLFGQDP

The subject of test [7] is Mus musculus. Description: Effect at an intraperitoneal dose of 30 mg/Kg against (+)-SKF-10047-induced stereotyped behavior in mice was determined. The class given is functional. An outline of the steps:
as §2

The subject of test [8] is Mus musculus. Description: Effect at an intraperitoneal dose of 10 mg/kg against methamphetamine-induced hyperlocomotion in mice. Type of test: functional.

Sequence of D(1A) dopamine receptor (P18901 whole entry): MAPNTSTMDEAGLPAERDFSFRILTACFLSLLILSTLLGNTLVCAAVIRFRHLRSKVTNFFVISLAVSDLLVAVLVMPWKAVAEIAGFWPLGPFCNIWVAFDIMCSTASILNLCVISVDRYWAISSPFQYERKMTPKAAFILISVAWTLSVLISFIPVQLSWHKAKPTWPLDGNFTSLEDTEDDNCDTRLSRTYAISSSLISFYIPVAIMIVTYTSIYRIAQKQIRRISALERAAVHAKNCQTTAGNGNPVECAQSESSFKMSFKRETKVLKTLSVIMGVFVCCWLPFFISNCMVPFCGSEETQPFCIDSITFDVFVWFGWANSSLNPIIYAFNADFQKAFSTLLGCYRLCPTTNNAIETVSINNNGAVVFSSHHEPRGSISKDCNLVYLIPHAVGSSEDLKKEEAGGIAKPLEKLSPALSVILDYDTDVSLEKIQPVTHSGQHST
Sequence of D(2) dopamine receptor (P61169 whole entry): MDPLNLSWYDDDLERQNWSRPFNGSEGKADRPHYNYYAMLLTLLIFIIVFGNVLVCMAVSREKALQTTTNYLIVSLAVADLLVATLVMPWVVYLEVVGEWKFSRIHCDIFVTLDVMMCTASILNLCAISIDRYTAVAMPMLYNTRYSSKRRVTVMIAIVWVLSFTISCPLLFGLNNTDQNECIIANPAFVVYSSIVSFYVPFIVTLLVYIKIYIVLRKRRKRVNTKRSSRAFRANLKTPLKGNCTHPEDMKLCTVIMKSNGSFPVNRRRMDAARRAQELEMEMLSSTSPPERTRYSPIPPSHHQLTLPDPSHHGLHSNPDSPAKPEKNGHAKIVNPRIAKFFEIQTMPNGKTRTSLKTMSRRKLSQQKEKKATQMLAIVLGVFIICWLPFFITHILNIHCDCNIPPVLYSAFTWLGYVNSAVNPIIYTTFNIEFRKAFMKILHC

For the compound `CCCN(CCC)CCc1cc(Cl)ccc1OCCc1ccccc1.O=C(O)C(=O)O`, the IC50 at D(1A) dopamine receptor is above 1 µM; in [1], above 1 µM; in test [2], 0.196 µM; in [3] it was 0.289 µM; in test [5], 0.09 µM. The compound also registered an ED25 in the test filed under Mus musculus [4] of 235 mg/kg.

For `CCCN(CCC)CCc1cccc(OC)c1OCc1ccccc1.O=C(O)C(=O)O`, the IC50 at D(2) dopamine receptor is above 1 µM; in [6], 0.026 µM. In the test on Mus musculus [7], this compound gave a Control of 64%.

Consider `CCCN(CCC)CCc1ccc(OC)c(OCCc2ccccc2)c1.Cl`, for which the IC50 is above 1 µM at D(1A) dopamine receptor; above 1 µM on D(2) dopamine receptor; above 1 µM in test [1]; above 1 µM in test [2]; 6.46 µM in test [3]; 10.8 µM in test [5]. Further, in the test filed under Mus musculus [4], the ED25 is 6.5 mg/kg. In addition, the Control in the test with Mus musculus [8] turned out to be 119%.

On to `CCCN(CCC)CCc1cccc(OC)c1OCCc1ccccc1.Cl`, for which the 50% inhibitory concentration (IC50) was above 1 µM at D(1A) dopamine receptor; above 1 µM at D(2) dopamine receptor; above 10 µM in test [1]; 8.8 µM in [2]; 3.58 µM in [3]; 11.7 µM in test [5]. In addition, the ED25 in the test filed under Mus musculus [4] is 79 mg/kg. The Control in the test with Mus musculus [8] came out at 98%.

For the compound `CCCN(CCC)CCCc1ccc(OC)c(OCCc2ccccc2)c1.Cl`, the IC50 on D(1A) dopamine receptor is above 1 µM; in test [6], 0.001 µM; in test [1], above 1 µM; in test [2] it was above 1 µM; in [3], 0.373 µM; in test [5], 14.1 µM. The compound further registered an ED25 in the test listed under Mus musculus [4] of 44 mg/kg. This compound also gave a Control in the test with Mus musculus [8] of 99%.

For the compound `O=C(CCCN1CCC(O)(c2ccc(Cl)cc2)CC1)c1ccc(F)cc1` [HALOPERIDOL], in the test on Mus musculus [8], the Control is on record as 7.3%.
